Apaf1 activ = activates human Apaf-1 apoptosome. 0.31% of 330,000 active. Apaf-1 apoptosome caspase-3 activation, DEVD-Rh110 fluorescence; active compounds read low. activity change, negative = activation, % at 20 µM. AID 489031;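 active = activity change at or below -40% at 20 µM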
Target sequence (O14727 whole entry, looked up): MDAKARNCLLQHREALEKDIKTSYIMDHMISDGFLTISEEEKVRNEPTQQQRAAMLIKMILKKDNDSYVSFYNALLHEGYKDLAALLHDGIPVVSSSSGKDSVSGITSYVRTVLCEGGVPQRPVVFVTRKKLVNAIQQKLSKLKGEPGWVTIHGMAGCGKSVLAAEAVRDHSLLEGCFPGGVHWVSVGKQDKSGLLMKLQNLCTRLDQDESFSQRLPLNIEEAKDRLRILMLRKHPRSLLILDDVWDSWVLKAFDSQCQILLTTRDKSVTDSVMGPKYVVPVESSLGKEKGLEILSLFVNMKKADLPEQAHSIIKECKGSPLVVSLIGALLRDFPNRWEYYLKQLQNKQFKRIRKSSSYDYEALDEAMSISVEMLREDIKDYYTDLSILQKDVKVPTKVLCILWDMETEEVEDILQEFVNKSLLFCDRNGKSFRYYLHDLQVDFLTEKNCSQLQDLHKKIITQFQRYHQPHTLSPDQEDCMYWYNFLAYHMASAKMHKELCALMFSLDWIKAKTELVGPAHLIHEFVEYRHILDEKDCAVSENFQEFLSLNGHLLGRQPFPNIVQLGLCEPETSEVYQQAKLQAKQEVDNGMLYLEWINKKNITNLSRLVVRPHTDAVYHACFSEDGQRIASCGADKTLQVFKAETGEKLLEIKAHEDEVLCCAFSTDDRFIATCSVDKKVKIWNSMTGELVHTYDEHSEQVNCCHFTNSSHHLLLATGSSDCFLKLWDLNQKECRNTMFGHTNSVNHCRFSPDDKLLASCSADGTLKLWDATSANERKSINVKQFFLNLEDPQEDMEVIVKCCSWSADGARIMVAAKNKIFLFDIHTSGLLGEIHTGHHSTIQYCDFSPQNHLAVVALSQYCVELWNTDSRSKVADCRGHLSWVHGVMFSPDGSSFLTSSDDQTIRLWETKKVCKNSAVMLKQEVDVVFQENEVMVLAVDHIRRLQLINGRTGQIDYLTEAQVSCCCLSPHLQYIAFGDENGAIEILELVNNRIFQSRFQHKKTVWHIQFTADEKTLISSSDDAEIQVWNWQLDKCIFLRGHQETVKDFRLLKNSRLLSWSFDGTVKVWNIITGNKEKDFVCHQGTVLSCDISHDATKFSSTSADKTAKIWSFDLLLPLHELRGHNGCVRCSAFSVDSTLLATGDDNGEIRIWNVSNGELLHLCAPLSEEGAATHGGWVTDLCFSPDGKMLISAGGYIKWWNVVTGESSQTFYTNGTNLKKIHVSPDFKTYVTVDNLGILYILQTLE
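Material: biochemical Apaf-1 apoptosome reconstitution; Medium: 20 mM HEPES buffer, pH 7.5, containing CHAPS and BSA; Reagent: dATP, cytochrome c, and (Z-DEVD)2-Rh110 caspase-3 substrate; Times: 30 min preincubation, 50 min reaction, room temperature; Signal: Rh110 fluorescence, excitation 480 nm, emission 540 nm; Measure: Caspase-3 activity via Apaf-1.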
Rh110 act interf = Rh110 signal interference in Apaf-1 activator counter-screen; shares compounds with Apaf1 activ; Rh110 fluorescence interference, quenched caspase reaction, Ex480/Em540; 980 tested, under 10 active; fluorescence interference (activity change), % at 20 µM, hits read low;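 active = mean activity change at or below -40% when tested at 20 µM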
Apaf-1 act conf2 = confirmation of human Apaf-1 activators; 5% of 980 active; activity change, negative = activation, % at 20 µM; shares compounds with Apaf1 activ; reconstituted apoptosome caspase-3 activity, DEVD-Rh110 fluorescence; active compounds read low;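 active = mean activity change at or below -40%, meaning activation of 40% or more, at 20 µM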
* marks the source's active call; other numbers are inactive results. Only a sample is shown.

What do the screens show for `C#CCOCCOCCOCCNc1nc(N2CCN(C(=O)CCCCCCCCCCNC(=O)[C@H]([C@@H](C)CC)n3cc(CCCCCN)nn3)CC2)nc(N2CCN(C(=O)CCCCCCCCCCNC(=O)[C@H]([C@@H](C)CC)n3cc(CCCCN=C(N)N)nn3)CC2)n1`?
Apaf1 activ: 71

What do the screens show for `COc1ccc(NC(=S)Nc2ccccn2)c(OC)c1`?
Apaf1 activ: -48*; Rh110 act interf: 0; Apaf-1 act conf2: 17

What do the screens show for `COc1cc(OC)c2c(-c3ccccc3)cc(=O)oc2c1C(CCN1CCCC(C)C1)c1ccc2c(c1)OCO2` (stereo unspecified)?
Apaf1 activ: 56

What do the screens show for `O=c1[nH]c(Nc2ccc(F)cc2)cc2ccccc12`?
Apaf1 activ: 95

Results for COc1ccc(NC(=O)C(c2ccccn2)N(C(C)=O)c2ccc(C)cc2)cc1 (stereo unspecified) ?
Apaf1 activ: -415*; Rh110 act interf: 8; Apaf-1 act conf2: 6

What do the screens show for `COc1ccc(S(=O)(=O)/N=C2\C=C(Nc3ccc(O)cc3)C(=O)c3ccccc32)cc1`?
Apaf1 activ: 96

Results for COc1ccc2nc3cccc(OC)c3nc2c1 ?
Apaf1 activ: 97

How did COc1ccccc1NC(=O)Nc1ccc(C(=O)N2CCCCC2)cc1 do in these assays?
Apaf1 activ: -80*; Rh110 act interf: -1; Apaf-1 act conf2: 13

Results for CC(=O)c1c(-c2ccccc2)c2cc(Cl)ccc2[nH]c1=O ?
Apaf1 activ: -49*; Rh110 act interf: -2; Apaf-1 act conf2: 8

What do the screens show for `CCN(CC)CC(=O)Nc1c(C)cccc1C`?
Apaf1 activ: -5

How did COc1ccc(OCc2cc(C(=O)NC3CCOCC3)no2)c2ccccc12 do in these assays?
Apaf1 activ: 41

How did CCC(C(=O)NCc1ccco1)n1nc(C)c2c(C)n(-c3ccccc3)nc2c1=O (stereo unspecified) do in these assays?
Apaf1 activ: -86*; Rh110 act interf: 2; Apaf-1 act conf2: 13

What do the screens show for `COC(=O)NCc1ccc(Cl)c(Cl)c1`?
Apaf1 activ: -71*; Rh110 act interf: -3; Apaf-1 act conf2: -3

What do the screens show for `CCc1ccc(NC(=O)[C@H](Cc2c[nH]c3ccccc23)NC(=O)[C@@H]2Cc3ccccc3CN2)cc1`?
Apaf1 activ: 41

How did CCOC(=O)c1c(NC(=O)c2ccc(C)cc2)sc2c1CC(C)(C)NC2(C)C do in these assays?
Apaf1 activ: 54

Results for Cn1c(NC(=O)c2ccc(Cl)s2)cc(=O)n(C)c1=O ?
Apaf1 activ: 66

How did CC1OC(Nc2cccc3ccccc23)C(O)C(O)C1O (stereo unspecified) do in these assays?
Apaf1 activ: 96

What do the screens show for `COc1ccc(-c2noc(COc3ccc4ccccc4c3Br)n2)cc1OC`?
Apaf1 activ: -136*; Rh110 act interf: 0; Apaf-1 act conf2: 7

Results for Oc1ccc(N=Cc2ccc(-c3cccs3)s2)cc1 ?
Apaf1 activ: 96

Results for CN1CCN(CCc2nc3cc(NC(=O)COc4ccccc4)ccc3n2C)CC1 ?
Apaf1 activ: 57

Results for CCCCCc1cc(=O)oc2c(C(CCN3CCCC3)c3cc(OC)c(OC)c(OC)c3)c(OC)cc(OC)c12 (stereo unspecified) ?
Apaf1 activ: 50

What do the screens show for `CN1CCN(c2ccc(NC(=O)c3cc(S(N)(=O)=O)ccc3N3CCOCC3)cc2)CC1`?
Apaf1 activ: 40

How did CCCCC(CC)CN1C(=O)/C(=C/c2ccncc2)SC1=S (stereo unspecified) do in these assays?
Apaf1 activ: 42

Results for CCN(CC)CCOC(=O)c1ccc(N/C=C(/C#N)c2nc(-c3ccc4c(c3)OCO4)cs2)cc1 ?
Apaf1 activ: 60

What do the screens show for `Cc1ccc(N/N=C2\CC(=O)c3ccccc32)cc1Cl`?
Apaf1 activ: 76

Results for CC(=O)c1ccc(NC(=O)CSc2cn[nH]n2)cc1 ?
Apaf1 activ: -294*; Rh110 act interf: -4; Apaf-1 act conf2: 11

How did Oc1ccc2ccccc2c1C=NC12CN3CCN(CN(C3)C1)C2 do in these assays?
Apaf1 activ: 90

Results for CCCN[C@H]1CCc2nc(N)sc2C1 ?
Apaf1 activ: -2

How did COc1ccc(CNc2ccc3cn[nH]c3c2)c(OC)c1OC do in these assays?
Apaf1 activ: 46

How did CC(=O)Nc1ccc2c(c1)N(C(=O)CN(C)C)c1ccccc1CC2 do in these assays?
Apaf1 activ: 43

How did CCCOc1cc(NCc2ccccc2)c2ncn(C(C)C)c2c1 do in these assays?
Apaf1 activ: 44

How did O=C(O)/C=C/C(=O)c1ccc(O)cc1 do in these assays?
Apaf1 activ: -83*; Rh110 act interf: -1; Apaf-1 act conf2: 0

How did Cc1sc2ncnc(N3CCC(C(=O)Nc4ccc(Cl)c(Cl)c4)CC3)c2c1C do in these assays?
Apaf1 activ: 42

How did COc1ccc(N2CCN(C(c3cc(OC)ccc3OC)c3nnnn3Cc3ccco3)CC2)cc1 (stereo unspecified) do in these assays?
Apaf1 activ: -258*; Rh110 act interf: 7; Apaf-1 act conf2: 13

What do the screens show for `CCCCCc1cc(=O)oc2c(C(CCN3CCCC(C)C3)c3cc(OC)c(OC)c(OC)c3)c(OC)cc(OC)c12` (stereo unspecified)?
Apaf1 activ: 60

What do the screens show for `C#CCOCCOCCOCCNc1nc(N2CCN(C(=O)[C@H](Cc3cc4ccccc4[nH]3)n3cc([C@@H](N)CC(C)C)nn3)CC2)nc(N2CCN(C(=O)[C@H](Cc3cc4ccccc4[nH]3)n3cc([C@@H](N)CC(C)C)nn3)CC2)n1`?
Apaf1 activ: 71

How did C[C@H](CO)N1C[C@H](C)[C@@H](CN(C)Cc2ccc(Oc3ccccc3)cc2)Oc2c(NC(=O)C3CC3)cccc2C1=O do in these assays?
Apaf1 activ: 43

What do the screens show for `O=C(CSc1ccc2nnc(CCNC(=O)c3ccccc3)n2n1)Nc1ccccc1`?
Apaf1 activ: -293*; Rh110 act interf: 3; Apaf-1 act conf2: -3

Results for CC1CN(CCC(=O)Nc2ccc3c(c2)CCC3)CC(C)O1 (stereo unspecified) ?
Apaf1 activ: -85*; Rh110 act interf: 10; Apaf-1 act conf2: 16

What do the screens show for `CCOC(=O)C1Nc2ccccc2C2C(O)C(O)CC12` (stereo unspecified)?
Apaf1 activ: 66

What do the screens show for `CC(C)Oc1ccc(N2CC(C(=O)Nc3ccc(N4CCOCC4)cc3)CC2=O)cc1` (stereo unspecified)?
Apaf1 activ: -107*; Rh110 act interf: 8; Apaf-1 act conf2: 5

How did CCOC(=O)c1ccc(-n2[nH]c(-c3ccccc3)cc2=O)cc1 do in these assays?
Apaf1 activ: 43
